Measured values of several laboratories.
Lines come from different studies, so protocols differ.
Target: Dual specificity mitogen-activated protein kinase kinase 2 (MAP2K2, Homo sapiens, UniProt P36507)

SMILES | test | setting | remaining binding
CN(C)c1nccc(-c2cnc3ncccn23)n1 | binding | 1 µM | 65%
O=C(c1ccc(Nc2nccc(-c3cc4ccccc4s3)n2)cc1)N1CCC(N2CCCC2)CC1 | binding, competition with immobilised ligand | 1 µM | 60%
FC(F)(F)Oc1cccc(-c2cnc3ccc(-c4ccncc4)nn23)c1 | cell-free assay, competition with immobilised ligand | 5 µM | 72%
COc1ncc2cc3ccccc3nc2c1C#N | cell-free assay, competition with immobilised ligand | 5 µM | 92%
O=C(O)[C@@H]1[C@@H](Cn2nnc3ccccc3c2=O)CC[C@H]1C(=O)c1ccc(OCCC2CCOCC2)cc1 | cell-free assay, competition with immobilised ligand | 1 µM | 100%
Cc1cnn2ncc(-c3ccnc(N(C)C)n3)c2c1 | binding | 1 µM | 100%
O=C(c1ccc(Nc2ncc(Cl)c(-c3cc4ccccc4s3)n2)cc1)N1CCC(N2CCCC2)CC1 | binding, competition with immobilised ligand | 1 µM | 27%
COc1cnc(Nc2cccc(S(N)(=O)=O)c2)nc1N1CCN(c2ccccc2)C(=O)C1 | binding, competition with immobilised ligand | 1 µM | 94%
N[C@H]1CCN(c2nccc(-c3cnn4ncccc34)n2)C1 | binding | 1 µM | 100%
O=C(NCCCN1CCOCC1)c1ccc(Nc2nccc(-c3cc4ccccc4s3)n2)cc1 | binding, competition with immobilised ligand | 1 µM | 79%
F[C@@H]1CCN(c2nccc(-c3cnn4ncccc34)n2)C1 | binding | 1 µM | 88%
CCOC(=O)c1cc2cc(-c3cc(C(=O)NCc4ccc(C(=O)O)cc4)nn3C)ccc2[nH]1 | cell-free assay, competition with immobilised ligand | 0.1 µM | 83%
c1cncc(-c2cccc(Nc3nccc(NC4CCCCC4)n3)c2)c1 | binding, competition with immobilised ligand | 10 µM | 83%
CN(c1nccc(-c2cnn3ncccc23)n1)C1CC1 | binding | 1 µM | 100%
CC(=O)c1c(NS(C)(=O)=O)c2cc(-c3ccc(Cl)cc3)c(-c3ccc(Cl)cc3Cl)nc2n(C)c1=O | cell-free assay, competition with immobilised ligand | 1 µM | 100%
CN(CCCC(F)(F)F)c1nccc(-c2cnn3ncccc23)n1 | binding | 1 µM | 100%
O=C(NS(=O)(=O)c1ccc(NCC2CCOCC2)c([N+](=O)[O-])c1)c1ccc(N2CCN(Cc3ccc(C(F)(F)F)cc3-c3ccc(Cl)cc3)CC2)cc1Oc1cnc2[nH]ccc2c1 | cell-free assay, competition with immobilised ligand | 1 µM | 100%
Nc1ncc2c(n1)-c1c([nH]c3ccc(C#CC4CC4)cc13)CCCC2 | binding, competition with immobilised ligand | 1 µM | 96%
Cc1nccc(COC(=O)N2C[C@@H]3[C@@H](CNC(=O)c4ccc5[nH]nnc5c4)[C@@H]3C2)n1 | cell-free assay, competition with immobilised ligand | 1 µM | 84%
C[C@@H]1CN(c2ccc3ncc(-c4ccc5[nH]nc(C6CC6)c5c4)n3n2)C[C@H](C)O1 | binding, competition with immobilised ligand | 0.5 µM | 100%
C[C@@]1(Cc2ccc(C#N)cc2)C(=O)N(c2cc(Cl)cc(Cl)c2)c2ncc(C(=O)NC3(c4nc(C5CCC5)no4)CC3)n21 | cell-free assay, competition with immobilised ligand | 1 µM | 99%
CNC(=O)[C@@H]1CC[C@@H](n2c(-c3ccc4cnccc4c3)nc3ccc(C(=O)NCc4cccc(C(N)=O)c4)cc32)C1 | binding, competition with immobilised ligand | 1 µM | 79%
O=C(NCC1CCOCC1)c1n[nH]cc1NC(=O)c1c(F)cccc1F | binding, competition with immobilised ligand | 1 µM | 100%
C[C@@H]1CN(c2cc(-c3n[nH]c4ccc(OC5(C)CC5)cc34)ncn2)C[C@H](C)O1 | cell-free assay, competition with immobilised ligand | 0.1 µM | 85%
